Results taken from ChEMBL document CHEMBL1125136, “Quinolone antibacterial agents substituted at the 7-position with spiroamines. Synthesis and structure-activity relationships” (1990).
In brackets after ≈: the same amount, converted by molar mass.

Columns and labels:
Staphylococcus aureus [1] = assay: Evaluated for minimum inhibitory concentration against […] bacteria Staphylococcus aureus H228; type: functional
Summary of the method: (§1)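 Broth microdilution MIC by standard technique. Values come from duplicate experiments and are stated as accurate to ±50%.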

Enterobacter cloacae = assay: Evaluated for minimum inhibitory concentration against gram-negative bacteria Enterobacter cloacae HA 2646; type: functional
Staphylococcus aureus [2] = assay: Evaluated for minimum inhibitory concentration against […] bacteria Staphylococcus aureus UC-76; type: functional; summary of the method: as §1
Pseudomonas aeruginosa [3] = assay: Evaluated for minimum inhibitory concentration against gram-negative bacteria Pseudomonas aeruginosa UI-18; type: functional; summary of the method: as §1
Escherichia coli [4] = assay: In vivo protective dose was determined in mouse protection assay in Escherichia coli Vogel after subcutaneous administration; type: functional; conditions: sc, read-out: PD50
Summary of the method: (§2)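 Female Charles River CD-1 mice were given an acute, lethal, systemic infection. A single dose of compound was given at the time of challenge, by the route stated in the line, with 16 animals per dose level. The read-out is the median protective dose (PD50, mg/kg). Per the footnote, values come from 16 animals per test, with a mean variation of ±34%.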

Escherichia coli [5] = assay: `Evaluated for minimum concentration needed to produce linear DNA at an intensity relative to oxolinic acid at 10 mg/mL. by gyrase mediated cleavage of DNA in Escherichia coli 560.; type: functional
Summary of the method: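 DNA gyrase isolated from Escherichia coli. The read-out is the minimum drug concentration (μg/mL) that induces gyrase-mediated DNA cleavage, giving linear DNA at an intensity relative to oxolinic acid at 10 mg/mL.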

[6] = Evaluated for minimum inhibitory concentration against […] bacteria […] SV-1; type: functional; summary of the method: as §1
Escherichia coli [7] = assay: In vivo protective dose for mouse protection assay in Escherichia coli Vogel after peroral administration; type: functional; conditions: po, read-out: PD50; summary of the method: as §2
Pseudomonas = assay: Evaluated for minimum inhibitory concentration against gram-negative bacteria Pseudomonas rettgeri H1771; type: functional; summary of the method: as §1
Enterococcus faecalis [8] = assay: Evaluated for minimum inhibitory concentration against gram-positive bacteria Staphylococcus faecalis MGH-2
Escherichia coli [9] = assay: Evaluated for minimum inhibitory concentration against gram-negative bacteria Escherichia coli Vogel; type: functional; summary of the method: as §1
Streptococcus pyogenes [10] = assay: Evaluated for minimum inhibitory concentration against gram-positive bacteria Streptococcus pyogenes C203
Klebsiella pneumoniae = assay: Evaluated for minimum inhibitory concentration against gram-negative bacteria Klebsiella pneumoniae MGH-2; type: functional; summary of the method: as §1
Escherichia coli [11] = assay: Evaluated for minimum concentration needed to produce linear DNA at an intensity relative to oxolinic acid at 10 mg/mL. by gyrase mediated cleavage of DNA in Escherichia coli 560.; type: functional; conditions: read-out: MIC
Pseudomonas aeruginosa [12] = assay: Evaluated for minimum inhibitory concentration against gram-negative bacteria Pseudomonas aeruginosa UI-18
Enterococcus faecalis [13] = assay: Evaluated for minimum inhibitory concentration against […] bacteria, Staphylococcus faecalis MGH-2; type: functional; summary of the method: as §1
Pseudomonas aeruginosa [14] = assay: In vivo protective dose was determined against Pseudomonas aeruginosa UI-18. after peroral administration; type: functional; conditions: po, read-out: PD50; summary of the method: as §2
Staphylococcus aureus [15] = assay: In vivo protective dose was determined against Staphylococcus aureus VC76. after subcutaneous administration; type: functional; conditions: sc, read-out: PD50; summary of the method: as §2
Staphylococcus aureus [16] = assay: In vivo protective dose was determined against Staphylococcus aureus VC76 after peroral administration; type: functional; conditions: po, read-out: PD50; summary of the method: as §2
Streptococcus pneumoniae [17] = assay: In vivo protective dose was determined against Streptococcus pneumoniae SV-1 after subcutaneous administration; conditions: sc, read-out: PD50
Streptococcus pyogenes [18] = assay: In vivo protective dose was determined against Streptococcus pyogenes after peroral administration; conditions: po, read-out: PD50
Pseudomonas aeruginosa [19] = assay: In vivo protective dose was determined against Pseudomonas aeruginosa UI-18. after subcutaneous administration; type: functional; conditions: sc, read-out: PD50; summary of the method: as §2
Streptococcus pyogenes [20] = assay: In vivo protective dose was determined against Streptococcus pyogenes after subcutaneous administration; conditions: sc, read-out: PD50
Streptococcus pneumoniae [21] = assay: In vivo protective dose was determined against Streptococcus pneumoniae SV-1 after peroral administration; conditions: po, read-out: PD50

| SMILES | MIC (Staphylococcus aureus [1]) [µg/mL] | MIC (Enterobacter cloacae) [µg/mL] | MIC (Staphylococcus aureus [2]) [µg/mL] | MIC (Pseudomonas aeruginosa [3]) [µg/mL] | ED50 (Escherichia coli [4]) [mg/kg] | MIC [6] [µg/mL] | ED50 (Escherichia coli [7]) [mg/kg] | MIC (Pseudomonas) [µg/mL] | MIC (Enterococcus faecalis [8]) [µg/mL] | MIC (Escherichia coli [9]) [µg/mL] | MIC (Streptococcus pyogenes [10]) [µg/mL] | MIC (Klebsiella pneumoniae) [µg/mL] | minimum concentration for gyrase-mediated DNA cleavage (Escherichia coli [11]) [µg/mL] | further results |
| --- | --- | --- | --- | --- | --- | --- | --- | --- | --- | --- | --- | --- | --- | --- |
| CCN1CCC2(CCN(c3nc4c(cc3F)c(=O)c(C(=O)O)cn4CC)C2)C1 (stereo not drawn) | 0.4 (≈ 1.03 µM) | 1.6 (≈ 4.12 µM) | 0.2 (≈ 0.515 µM) | 3.1 (≈ 7.98 µM) | 15 | 1.6 (≈ 4.12 µM) | 10.3 | 6.3 (≈ 16.2 µM) | 0.8 (≈ 2.06 µM) | 0.4 (≈ 1.03 µM) | 1.6 (≈ 4.12 µM) | 0.4 (≈ 1.03 µM) | – | MIC (Escherichia coli [5]): 5 µg/mL (≈ 12.9 µM) |
| CN1CCC2(CCN(c3c(F)cc4c(=O)c(C(=O)O)cn(C5CC5)c4c3F)C2)C1 (stereo not drawn) | 0.25 (≈ 0.62 µM) | 0.05 (≈ 0.124 µM) | 0.013 (≈ 0.0322 µM) | – | 2 | 0.05 (≈ 0.124 µM) | 5 | 0.2 (≈ 0.496 µM) | 0.1 (≈ 0.248 µM) | 0.05 (≈ 0.124 µM) | 0.05 (≈ 0.124 µM) | 0.1 (≈ 0.248 µM) | 0.5 | MIC (Pseudomonas aeruginosa [12]): 0.8 µg/mL (≈ 1.98 µM) |
| CCn1cc(C(=O)O)c(=O)c2cc(F)c(N3CCCC4(CCCNC4)C3)c(F)c21 (stereo not drawn) | 3.1 (≈ 7.65 µM) | 6.3 (≈ 15.5 µM) | 0.4 (≈ 0.987 µM) | 12.5 (≈ 30.8 µM) | – | 6.3 (≈ 15.5 µM) | – | 25 (≈ 61.7 µM) | – | 3.1 (≈ 7.65 µM) | 3.1 (≈ 7.65 µM) | 6.3 (≈ 15.5 µM) | 7.5 | MIC (Enterococcus faecalis [13]): 3.1 µg/mL (≈ 7.65 µM) |
| CCn1cc(C(=O)O)c(=O)c2cc(F)c(N3CCC4(CCN(C)C4)C3)c(F)c21 (stereo not drawn) | 0.1 (≈ 0.255 µM) | 0.1 (≈ 0.255 µM) | 0.006 (≈ 0.0153 µM) | 0.8 (≈ 2.04 µM) | 3.4 | 0.4 (≈ 1.02 µM) | 8.4 | 0.8 (≈ 2.04 µM) | 0.1 (≈ 0.255 µM) | 0.006 (≈ 0.0153 µM) | 0.2 (≈ 0.511 µM) | 0.1 (≈ 0.255 µM) | 1 | ED50 (Pseudomonas aeruginosa [14]): 140 mg/kg; ED50 (Staphylococcus aureus [15]): 4 mg/kg; ED50 (Staphylococcus aureus [16]): 9 mg/kg; ED50 (Streptococcus pneumoniae [17]): 11 mg/kg; ED50 (Streptococcus pyogenes [18]): 38 mg/kg; ED50 (Pseudomonas aeruginosa [19]): 70 mg/kg; ED50 (Streptococcus pyogenes [20]): 27 mg/kg; ED50 (Streptococcus pneumoniae [21]): 43 mg/kg |
